Source: article PMC8934255 (Cell chemical biology, 2021)

Tests used:
[1] = target: Pax2 (Mus musculus, UniProt P32114); type: cell-based; conditions: for Fold reduction (FR) of luminescence relative to vehicle treated Pax2 transfected PRS4-Luc cells: at 1.56 μM
[2] = tested on: BRE-Luc cells; experiment: BRE-Luc counter screen; type: cell-based, human; conditions: for Selectivity in PRS4-Luc cells over BRE-Luc cells: 8-point titration, fresh powder, duplicate
In short: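 Clonal HEK293 cells with an integrated BRE-Luc reporter, kept in DMEM with 10% FBS at 37°C and 5% CO2, were prepared like the PRS4-Luc cells. 6 × 10^3 cells/well (384-well) went onto plates pre-dosed with test compound or DMSO, in 8-point titrations in duplicate from fresh powder. Plates were incubated overnight, then Steady-Glo was added and luminescence read.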

[3] = Microsomal stability assay with NADPH-fortified mouse liver microsomes; type: in vitro ADME; conditions: for Half-life estimation in mouse liver microsomes: 1 μM compound, NADPH fortified, 5-60 min
In short: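 1μM test compound was incubated with 200μg pooled mouse liver microsomes in phosphate buffer (3.3mM MgCl2) with 4mg NADPH. Samples taken at 5, 10, 15, 30, 45 and 60 minutes were quenched with cold acetonitrile. After protein precipitation, supernatants were analyzed by LC/MS/MS and percent remaining plotted over time. Verapamil served as the high-clearance control.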

[4] = tested on: Avpr2; experiment: RT-PCR of Avpr2 expression in IMCD cells in high salt; type: cell-based, mouse; conditions: 5 μM, 500 mOsm/kg, 24 hours
[5] = tested on: Pax2 binding site at the AVPR2 promoter; experiment: ChIP at the AVPR2 promoter in IMCD cells in high salt; type: cell-based, mouse; conditions: 5 μM, high salt 24 hours
In short: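 Mouse mIMCD3 cells in triplicate were pretreated 4 h with DMSO or 5 μM test compound (per figure legend). They were then kept 24 h in control medium or NaCl-supplemented medium (500 mOsm/kg), with or without compound. Chromatin immunoprecipitation was followed by real-time PCR with primers for the Pax2 binding site at the AVPR2 promoter. Antibodies included PTIP, H3K4me3 and RNA Pol II CTD.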

[6] = tested on: UTA1/3; experiment: RT-PCR of UTA1/UTA3 mRNA in IMCD cells in high salt; type: cell-based, mouse; conditions: 5 μM, high salt 24 hours
[7] = tested on: Pax8 binding site at the Slc14a2 promoter; experiment: ChIP at the Slc14a2 promoter and Pax8 western blot in IMCD cells in high salt; type: cell-based, mouse; conditions: 5 μM, high salt 24 hours
[8] = tested on: Pax2, Pax8, PTIP; experiment: Western blot of Pax2, Pax8 and PTIP protein levels in IMCD cells; type: cell-based, mouse; conditions: 5 μM, mIMCD cells
In short: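 Mouse IMCD cells were cultured 24 h in normal or high-salt medium with DMSO or 5 μM test compound. Lysates were western blotted for Pax2, Pax8 and PTIP.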

[9] = tested on: Pax2; conditions: at 10 μM; ref Grimley et al., 2017; cited from earlier work
[10] = target: Pax5 (Homo sapiens, UniProt Q02548); experiment: PRS4-Luc luciferase reporter assay, Pax5 activation; type: cell-based; conditions: compared with Pax2
Pax5, sequence (Q02548 whole entry, species assumed): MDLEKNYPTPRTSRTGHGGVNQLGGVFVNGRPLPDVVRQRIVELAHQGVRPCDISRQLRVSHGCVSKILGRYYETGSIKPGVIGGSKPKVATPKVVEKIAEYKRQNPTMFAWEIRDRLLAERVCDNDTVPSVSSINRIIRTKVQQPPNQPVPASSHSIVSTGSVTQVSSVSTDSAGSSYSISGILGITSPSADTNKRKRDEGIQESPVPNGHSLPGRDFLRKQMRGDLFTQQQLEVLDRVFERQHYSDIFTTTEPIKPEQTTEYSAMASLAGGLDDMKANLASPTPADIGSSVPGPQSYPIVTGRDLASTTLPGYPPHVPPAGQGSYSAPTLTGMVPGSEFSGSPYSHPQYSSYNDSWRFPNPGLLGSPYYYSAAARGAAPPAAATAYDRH

[11] = target: Pax8 (Homo sapiens, UniProt Q06710); experiment: PRS4-Luc luciferase reporter assay, Pax8 activation; type: cell-based; conditions: compared with Pax2
Pax8, sequence (Q06710 whole entry, species assumed): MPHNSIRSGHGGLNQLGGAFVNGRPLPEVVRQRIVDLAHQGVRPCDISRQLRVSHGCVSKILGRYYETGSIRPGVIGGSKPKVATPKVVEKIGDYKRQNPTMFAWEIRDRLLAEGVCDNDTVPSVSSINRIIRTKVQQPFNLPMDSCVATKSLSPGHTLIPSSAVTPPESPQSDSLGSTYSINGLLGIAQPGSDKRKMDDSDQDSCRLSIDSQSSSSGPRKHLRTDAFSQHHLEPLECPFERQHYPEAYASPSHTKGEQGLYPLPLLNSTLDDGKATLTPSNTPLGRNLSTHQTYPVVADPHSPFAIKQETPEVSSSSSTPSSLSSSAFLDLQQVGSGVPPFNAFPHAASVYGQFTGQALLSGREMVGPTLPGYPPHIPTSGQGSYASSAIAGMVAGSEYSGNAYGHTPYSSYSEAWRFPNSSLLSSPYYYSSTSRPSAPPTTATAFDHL

[12] = In vivo pharmacokinetics, plasma clearance in mice; set-up: species or system mouse
In short: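 Mice got one dose of test compound formulated at 3mg/mL in PBS with 20% DMSO and 50% PEG-400, given intravenously (5 mg/kg) or orally (15 mg/kg). Blood was drawn at 0.5, 2, 4 and 7 h and plasma isolated by centrifugation. Compound was measured by LC-MS/MS and plasma concentration plotted semi-logarithmically against time.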

[13] = tested on: Pax2 expressing RCC; experiment: Phospho-histone H3 immunoblot; type: cell-based, human; conditions: 24 hours, vs vehicle
In short: (§1)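 Human RCC or SKOV-3 cells (RPMI 1640, 10% FBS) or HEK293 cells (DMEM, 10% FBS) were seeded at 5.0 × 10^4 cells/well and attached overnight. Cells had 24 h of increasing test compound concentrations or DMSO. Lysates were boiled 5 min at 95°C in 2X SDS buffer, separated on 8% or 15% gels, transferred to PVDF at 4°C and probed for phospho-H3 (Ser10), total H3 and β-actin. Significance was by ANOVA with Dunnett's test versus vehicle.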

[14] = tested on: ovarian carcinoma (SKOV-3) cells; experiment: Phospho-histone H3 immunoblot in Pax2-negative SKOV-3 cells; type: cell-based, human; conditions: each concentration tested, 24 hours, vs vehicle (DMSO)
In short: as §1

[15] = tested on: HEK293 cells; experiment: Phospho-histone H3 immunoblot in HEK293 cells lacking Pax2; type: cell-based, human; conditions: increasing concentrations, 24 hours
In short: as §1

[16] = tested on: Pax2-positive RCC cells; experiment: Luciferase ATP; type: cell-based, human; conditions: each concentration tested, 18 hours
[17] = tested on: Pax2-negative SKOV-3 cells; experiment: Luciferase ATP; type: cell-based, human; conditions: only at 15 μM, tenfold the IC50, 18 hours
[18] = tested on: Cdh6; experiment: Immunoblot of Cdh6 and Pax2 protein in Pax2-positive RCC; type: cell-based, human; conditions: 24 hours
In short: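 Pax2-positive human RCC cells grown in RPMI 1640 with 10% FBS were seeded at 5.0 × 10^4 cells/well, attached overnight, then exposed 24 h to increasing test compound concentrations or DMSO. Whole-cell lysates in 2X SDS buffer were run on SDS-PAGE, transferred to PVDF and probed for Cdh6, Pax2 and β-actin with ECL and film detection. Cdh6 densitometry was normalized to β-actin per lane.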

[19] = tested on: Pax proteins; experiment: Phosphorylation of Pax proteins in cell systems; type: cell-based; conditions: Fig. S2

Pax2 (Mus musculus, UniProt P32114), sequence (P32114 1-391 isoform P32114-2): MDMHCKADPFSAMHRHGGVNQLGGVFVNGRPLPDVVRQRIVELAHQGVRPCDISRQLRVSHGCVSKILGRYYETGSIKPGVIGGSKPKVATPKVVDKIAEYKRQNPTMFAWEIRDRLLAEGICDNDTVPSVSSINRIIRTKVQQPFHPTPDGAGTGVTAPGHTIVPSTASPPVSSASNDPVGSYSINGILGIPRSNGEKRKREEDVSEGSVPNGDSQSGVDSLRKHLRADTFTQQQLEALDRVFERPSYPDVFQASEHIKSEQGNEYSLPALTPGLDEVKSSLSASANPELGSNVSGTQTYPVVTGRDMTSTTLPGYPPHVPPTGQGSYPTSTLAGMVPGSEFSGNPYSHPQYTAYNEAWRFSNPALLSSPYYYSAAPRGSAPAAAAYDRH

| Fold reduction (FR) of luminescence relative to vehicle treated Pax2 transfected PRS4-Luc cells [1] | Half-life estimation in mouse liver microsomes [3] [min] | Compound | Selectivity in PRS4-Luc cells over BRE-Luc cells [2] | Increased Avpr2 expression in response to high salt [4] | Histone H3K4me3 and RNA PolII recruitment at the AVPR2 promoter (ChIP) [5] | Increased Pax2 binding to the Avpr2 promoter in high salt (ChIP) [5] | Recruitment of PTIP at the AVPR2 promoter (ChIP) [5] | Increased UTA1/3 mRNA expression in high salt [6] | Increased H3K4me3 and PolII binding at the Slc14a2 promoter (ChIP) [7] | Pax8 protein levels or binding to the Slc14a2 promoter [7] | Recruitment of PTIP and the H3K4 methyltransferase complex at the Slc14a2 promoter (ChIP) [7] | Pax2, Pax8, or PTIP protein levels [8] | other results |
| --- | --- | --- | --- | --- | --- | --- | --- | --- | --- | --- | --- | --- | --- |
| 0.78 | 46.24 | Cc1nc2ncnn2c(N2CCN(c3ccc(Cl)cc3)CC2)c1C [BG-2] | selective activity | significantly inhibited | prevented | no effect | inhibited | significantly inhibited | prevent | no effect | inhibit | did not affect | Stability in vitro, rank among the three compounds ([3]; mouse liver microsomes): most stable in vitro |
|  |  | COc1ccccc1C(=O)Nc1ccc(C(=O)Nc2ccccc2C(=O)O)cc1 [EG1] |  |  |  |  |  |  |  |  |  |  | Maximal inhibition of Pax2 [9]: approximately 50% |
| 0.82 | 25.39 | CCc1c(C)nc2ncnn2c1Nc1ccc(Cl)cc1 [BG-3] | selective activity |  |  |  |  |  |  |  |  |  | Signs of cytotoxicity in counter screen ([2]; PRS4-Luc and BRE-Luc cells, up to 50 μM): did not indicate signs of cytotoxicity |
| 0.58 | 7.89 | Cc1ccc(C)c(N2CCN(c3c(C)c(C)nc4ncnn34)CC2)c1 [BG-1] | selective activity | significantly inhibited | prevented | no effect | inhibited | significantly inhibited | prevent | no effect | inhibit | did not affect | Change of IC50 of BG1 in combination with EG1 ([1]; fixed 10 μM EG1, Prs4-Luc reporter cells, Fig. S3): reduce the IC50; Inhibition of Pax5 activation of the PRS4-Luc reporter [10]: similarly inhibited; Inhibition of Pax8 activation of the PRS4-Luc reporter [11]: similarly inhibited; Stability in vivo, rank among the three compounds ([12]; IV 5 mg/kg or PO 15 mg/kg, plasma 0.5-7 h): most stable compound in vivo; Rate of plasma clearance compared to the other two compounds ([12]; intravenous 5 mg/kg single dose): lowest rate of clearance; pHH3 levels ([13]; 1.5 μM): significant reduction; pHH3 levels ([13]; 15 μM): significant reduction; pHH3 levels [14]: no significant change; pHH3 levels [15]: did not significantly change; Percentage of viable cells (ATP luminescence) [16]: significantly and dose-dependently lowered; Metabolically active cells (ATP luminescence) [17]: significant drop; Cdh6 protein levels ([18]; 1.5 μM): significant reduction; Pax2 protein levels ([18]; 1.5 μM): no effect; Pax2 protein levels ([18]; 15 μM): also reduced; Effect on the phosphorylation of Pax proteins [19]: could not determine any discernible effects |
